TAAR1 antag: human TAAR1 antagonism; inhibition, % at 3 µM; CHO RD-HGA16 TAAR1, Fluo-8 calcium fluorescence, antagonist; Q96RJ0; actives 1.5% (n = 360,000);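 active = inhibition above a per-plate cutoff, the mean inhibition of test compounds on that plate plus 3 SD, cut at about 49% in these data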
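Material: RD-HGA16 CHO cells with stable hTAAR1 and Gα16; Dosing: single nominal final test compound concentration of 3 µM; Schedule: seeding 17-24 h prior, 75-min 37 °C, 30-min RT dye loading; Detection: kinetic Fluo-8 calcium fluorescence measurement; Measure: % inhibition from peak post-agonist over basal fluorescence ratio; Benchmarks: vehicle and agonist controls.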
CHO parental Ca: counter-screen for OX1R antagonists: effect in parental CHO cells. inhibition, % at 5.6 µM. actives 0.63% (n = 330,000). AID 463079. parental CHO-K1, ATP-induced calcium, Fluo-8 fluorescence;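 active = inhibition above that plate's mean sample inhibition plus 3 SD, cut at about 26% in these data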
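test system = CHO parental line | reagent = ATP stimulus | measured by = intracellular calcium via Fluo-8 no-wash fluorescent dye | control set = ATP and no-ATP DMSO wells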
TAAR1 ag: human TAAR1 agonism | actives 0.99% (n = 360,000) | Q96RJ0 | CHO RD-HGA16 TAAR1, Fluo-8 calcium fluorescence; vehicle wells 0%, saturating PEA agonist 100% | activation, % at 3 µM;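 active = activation above the mean activation of all test compounds in the run plus 3 SD, cut at about 38% in these data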
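System: CHO-derived RD-HGA16 cells with stable Gα16 and human TAAR1 / Times: 17-24 h plating, Fluo-8 75 min 37 °C, 30 min RT / Technique: calcium-sensitive Fluo-8 signal, excitation 470-495, emission 515-575 nm / Measure: % activation relative to PEA EC100 response / Benchmarks: DMSO and PEA EC100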
OX1R antag-1: antagonists of human orexin 1 receptor (OX1R) | O43613 | OX1R-expressing cells, FRET antagonist read-out | inhibition, % at 6.6 µM | actives 1.8% (n = 330,000) | AID 485270; in the data active = inhibition mostly above about 38%, no sharp cut-off; inactive = mostly below about 40%
Target sequence (O43613 whole entry, looked up): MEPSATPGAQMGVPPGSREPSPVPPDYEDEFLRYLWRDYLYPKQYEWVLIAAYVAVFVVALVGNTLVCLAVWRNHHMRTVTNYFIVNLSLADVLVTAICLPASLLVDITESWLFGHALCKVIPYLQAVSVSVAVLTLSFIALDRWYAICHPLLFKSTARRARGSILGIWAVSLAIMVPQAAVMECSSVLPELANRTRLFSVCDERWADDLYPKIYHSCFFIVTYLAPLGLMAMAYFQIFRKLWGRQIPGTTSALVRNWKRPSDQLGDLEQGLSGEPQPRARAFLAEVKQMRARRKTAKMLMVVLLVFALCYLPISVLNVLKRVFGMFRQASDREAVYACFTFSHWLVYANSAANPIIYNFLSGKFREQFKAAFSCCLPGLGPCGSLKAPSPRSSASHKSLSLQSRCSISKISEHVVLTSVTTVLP
GPR7 antag: antagonists of human GPR7 (neuropeptides B/W receptor 1); inhibition, % at 4.4 µM; AID 1861; actives 1.1% (n = 290,000); GPR7-expressing cells, fluorescence antagonist assay; in the data active = inhibition above about 16%, passing the limit was not always enough;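 also: cells stimulated with the agonist NPW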
OX1R antag-2: blocks the human orexin 1 receptor; AID 434989; CHO/OX1R cells, Fluo-8 calcium fluorescence, orexin A; O43613; inhibition, % at 5 µM; actives 0.43% (n = 330,000);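 active = inhibition above its plate's threshold, mean inhibition of all tested compounds on the plate plus 3 SD, cut at about 37% in these data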
GPR7 antag conf: human GPR7 antagonism, confirmation assay | shares compounds with GPR7 antag | GPR7-expressing cells, calcium fluorescence antagonist mode | inhibition, % at 4.4 µM | actives 52% (n = 2,400); in the data active = inhibition above about 24%;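 also: stimulated with the GPR7 agonist NPW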
MCHR1 antag: MCHR1 (human) antagonism in GPR7 counter-screen | shares compounds with GPR7 antag | MCHR1-expressing cells, fluorescence antagonist assay | inhibition, % at 4.4 µM | actives 62% (n = 2,400); in the data active = inhibition above about 22%
Each line names hits and unclear results; the compound was inactive in the other large screens (follow-up assays come after a bar, where shown). Most compounds without a hit are left out; they make up all but 4.5% or so of the library.

CCCOc1ccc(-c2csc(N)n2)cc1[N+](=O)[O-]	GPR7 antag 27 | GPR7 antag conf inactive | MCHR1 antag 26
CSc1ccc(C(O)c2ncc(-c3ccccc3Cl)[nH]2)cc1 (configuration not stated)	none (no result: CHO parental Ca, OX1R antag-1, GPR7 antag, OX1R antag-2)
CN1CCC(N(C)CC(=O)Nc2cccc(Oc3ccccc3)c2)CC1	GPR7 antag 27 | GPR7 antag conf inactive | MCHR1 antag inactive
C/C(=N\NC(=O)CCn1nnc2ccccc21)c1ccco1	GPR7 antag 21.3 | GPR7 antag conf inactive | MCHR1 antag inactive
Cc1ccc2c(c1)c1c(n2CC(O)CNC2CCCCC2)CCCC1 (configuration not stated)	GPR7 antag 32.4 | GPR7 antag conf 55.9 | MCHR1 antag 53.7
CCOC(=O)c1c(NC(=O)c2cccnc2)sc(C(C)=O)c1C	GPR7 antag 23 | GPR7 antag conf inactive | MCHR1 antag inactive
CCOC(=O)CSc1nc(N)c(C#N)c(-c2ccc(OCC)cc2)c1C#N	GPR7 antag 22 | GPR7 antag conf inactive | MCHR1 antag 22
COCCn1c(N)c(C#N)c2nc3ccccc3nc21	none
CCC(=O)N1CCc2cc(Br)cc(S(=O)(=O)N(C)c3ccc(OC)cc3)c21	GPR7 antag 38 | GPR7 antag conf inactive | MCHR1 antag 54
CCN(CC)c1ccc(/C=C/c2ccc3ccc(OC)cc3[n+]2CC)cc1	CHO parental Ca 58.8, GPR7 antag 46.8 | GPR7 antag conf 65.5 | MCHR1 antag 64.8
COc1ccc(C)cc1NC(=O)C1CCN(S(=O)(=O)c2ccccc2)CC1	none
CCCC(=O)N(CCN(Cc1ccccc1)C(=O)CCC)Cc1ccccc1	GPR7 antag 31 | GPR7 antag conf 43 | MCHR1 antag 31
CCCCNC(=O)c1nc(-c2cnc(C)cn2)oc1-c1ccc(Cl)cc1	none (no result: CHO parental Ca, OX1R antag-1, GPR7 antag, OX1R antag-2)
Cc1ccccc1N1CCN(C2CCCN(C(=O)c3ccccn3)C2)CC1 (configuration not stated)	none
CC(C)(C)n1nc2c(c1NC(=O)c1c(F)cccc1F)CS(=O)(=O)C2	GPR7 antag 43 | GPR7 antag conf 28 | MCHR1 antag 22
N#Cc1nc(COc2ccc(-c3ccccc3)cc2)oc1NCCCN1CCOCC1	GPR7 antag 24 | GPR7 antag conf 41 | MCHR1 antag 56
Cc1ccccc1OCC(=O)OCC(=O)NC1CCCC1	none (no result: CHO parental Ca, OX1R antag-1, GPR7 antag, OX1R antag-2)
CCCCN1C(=O)C(CC(=O)NCCc2ccccn2)CC(C(=O)N(CC)CC)=C1C (configuration not stated)	none (no result: CHO parental Ca, OX1R antag-1, GPR7 antag, OX1R antag-2)
Cc1nc(N2CCN(c3ccccn3)CC2)c2c(C)c(C(=O)Nc3ccc(Cl)cc3)sc2n1	none
N#Cc1ccc2c(=O)n(-c3ccccc3)sc2c1	none (no result: CHO parental Ca, OX1R antag-1, GPR7 antag, OX1R antag-2)
Cc1cccc(N2CCN(S(=O)(=O)c3cc(-c4cc(C)no4)ccc3C)CC2C)c1 (configuration not stated)	GPR7 antag 31 | GPR7 antag conf 45 | MCHR1 antag 61
COC(=O)[C@]12C[C@H](CC(=O)N3CCC(c4ccccc4)CC3)C(=O)N(CCC3=CCCCC3)C1=C[C@H](COCc1ccccc1)O[C@@H]2C	none (no result: CHO parental Ca, OX1R antag-1, GPR7 antag, OX1R antag-2)
Cc1ccccc1CN(c1ccc(C(=O)N2CCc3ccccc3C2)cc1)S(C)(=O)=O	TAAR1 antag 51.2, GPR7 antag 28.2 | GPR7 antag conf 52.0 | MCHR1 antag 58.0
COc1ccccc1-c1nnc(C2CCN(S(=O)(=O)c3ccc([N+](=O)[O-])cc3)CC2)o1	GPR7 antag 21.2 | GPR7 antag conf 48.2 | MCHR1 antag 31.7
